Assay results taken from ChEMBL document CHEMBL1152612, “Ursolic acid derivatives induce cell cycle arrest and apoptosis in NTUB1 cells associated with reactive oxygen species” (Bioorg Med Chem, 2009).
The source made the active and inactive calls. The calls are words filed in the database; no cut-off is given here.

Experiments:
[1] = Cytotoxicity against human NTUB1 cells after 72 hrs by MTT assay; format: functional, cell-based; settings: NTUB1, 72 h
Method in brief: (§1)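 Cells grown in RPMI 1640 with 10% FBS, penicillin/streptomycin and 2 mM L-glutamine at 37 °C under 5% CO₂. Seeded 1800 cells/well, left overnight, then given graded compound concentrations for 72 h; compounds diluted from DMSO, 0.1% DMSO in medium and in controls. MTT 2 mg/mL in PBS for 3 h, formazan dissolved in DMSO, absorbance 540 nm. Viability given as % of control; IC50 by median-effect analysis, mean ± SD.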

[2] = Cytotoxicity against human NTUB1 cells assessed as cell viability at >30 uM after 72 hrs by MTT assay; format: functional; method in brief: as §1
[3] = Cell cycle arrest in human NTUB1 cells assessed as accumulation at G1 phase at 20 uM after 24 hrs using propidium iodide staining by flow cytometry; format: functional, cell-based
Method in brief: (§2)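 NTUB1 cells plated at 8 × 10⁵ per 10 cm dish and exposed to compound for 24 or 48 h; untreated controls got medium alone. Cells trypsinized, PBS-washed and fixed overnight in ice-cold MeOH at −20 °C, then stained with 50 µg/mL propidium iodide plus RNase A. DNA content was read by flow cytometry, with apoptosis taken as sub-G1 accumulation. Three independent experiments.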

[4] = Cell cycle arrest in human NTUB1 cells assessed as accumulation at G2/M phase at 20 uM after 24 hrs using propidium iodide staining by flow cytometry; format: functional, cell-based; method in brief: as §2
[5] = Cell cycle arrest in human NTUB1 cells assessed as accumulation at S phase at 20 uM after 24 hrs using propidium iodide staining by flow cytometry; format: functional, cell-based; method in brief: as §2
[6] = tested on: A549; assay: Cytotoxicity against human A549 cells at 50 uM after 72 hrs by MTT assay; format: functional, cell-based; method in brief: as §1
[7] = tested on: PC-3; assay: Cytotoxicity against human PC3 cells at 50 uM after 72 hrs by MTT assay; format: functional, cell-based; method in brief: as §1
[8] = Cell cycle arrest in human NTUB1 cells assessed as accumulation at G1 phase at 40 uM after 24 hrs using propidium iodide staining by flow cytometry; format: functional, cell-based; method in brief: as §2
[9] = Induction of apoptosis in human NTUB1 cells assessed as accumulation at subG1 phase at 20 uM after 24 hrs using propidium iodide staining by flow cytometry; format: functional; method in brief: as §2
[10] = Induction of apoptosis in human NTUB1 cells assessed as accumulation at subG1 phase at 40 uM after 24 hrs using propidium iodide staining by flow cytometry; format: functional; method in brief: as §2
[11] = Cell cycle arrest in human NTUB1 cells assessed as accumulation at S phase at 40 uM after 24 hrs using propidium iodide staining by flow cytometry; format: functional, cell-based; method in brief: as §2
[12] = Cell cycle arrest in human NTUB1 cells assessed as accumulation at G2/M phase at 40 uM after 24 hrs using propidium iodide staining by flow cytometry; format: functional, cell-based; method in brief: as §2

SMILES | IC50 [1] [µM] | other results
CCCCOC(=O)[C@]12CC[C@@H](C)[C@H](C)[C@H]1C1=CC[C@@H]3[C@@]4(C)CC[C@H](O)C(C)(C)[C@@H]4CC[C@@]3(C)[C@]1(C)CC2 | 15.6 | –
CCCCCCOC(=O)[C@]12CC[C@@H](C)[C@H](C)[C@H]1C1=CC[C@@H]3[C@@]4(C)CC[C@H](O)C(C)(C)[C@@H]4CC[C@@]3(C)[C@]1(C)CC2 | 26.2 | –
C[C@H]1[C@H](C)CC[C@]2(C(=O)O)CC[C@]3(C)C(=CC[C@@H]4[C@@](C)(CCC(=O)O)[C@H](C(C)(C)O)CC[C@]43C)[C@H]12 | > 30 | Activity [2]: 56.04%
COC(=O)[C@]12CC[C@@H](C)[C@H](C)[C@H]1C1=CC[C@@H]3[C@@]4(C)CC[C@H](O)C(C)(C)[C@@H]4CC[C@@]3(C)[C@]1(C)CC2 [METHYL URSOLATE] | 37.1 | –
C[C@H]1[C@H](C)CC[C@]2(C(=O)O)CC[C@]3(C)C(=CC[C@@H]4[C@@]5(C)CCC(=O)OC(C)(C)[C@@H]5CC[C@]43C)[C@H]12 | > 30 | Activity [2]: 63.91%
C[C@H]1[C@H](C)CC[C@]2(C(=O)O)CC[C@]3(C)C(=CC[C@@H]4[C@@]5(C)CC[C@H](OC(=O)CCC(=O)O)C(C)(C)[C@@H]5CC[C@]43C)[C@H]12 | 8.65 | Activity [3]: 13.1%; Activity [4]: 24.1%; Activity [5]: 18.5%; Activity [6]: Active; Activity [7]: Active; Activity [8]: 18.9%; Activity [9]: 7.27%; Activity [10]: 61.37%; Activity [11]: 7.51%; Activity [12]: 7.36%
C[C@H]1[C@H](C)CC[C@]2(C(=O)O)CC[C@]3(C)C(=CC[C@@H]4[C@@]5(C)CCC(=O)C(C)(C)[C@@H]5CC[C@]43C)[C@H]12 [URSONIC ACID] | 21.4 | –
CCCCCOC(=O)[C@]12CC[C@@H](C)[C@H](C)[C@H]1C1=CC[C@@H]3[C@@]4(C)CC[C@H](O)C(C)(C)[C@@H]4CC[C@@]3(C)[C@]1(C)CC2 | 27.8 | –
CC(C)=CCOC(=O)[C@]12CC[C@@H](C)[C@H](C)[C@H]1C1=CC[C@@H]3[C@@]4(C)CC[C@H](O)C(C)(C)[C@@H]4CC[C@@]3(C)[C@]1(C)CC2 | 10.9 | –
CC(=O)O[C@H]1CC[C@]2(C)[C@H]3CC=C4[C@@H]5[C@@H](C)[C@H](C)CC[C@]5(C(=O)O)CC[C@@]4(C)[C@]3(C)CC[C@H]2C1(C)C [O-ACETYLURSOLIC ACID] | 14.3 | –
C=C(C)[C@@H]1CC[C@]2(C)[C@H](CC=C3[C@@H]4[C@@H](C)[C@H](C)CC[C@]4(C(=O)OC)CC[C@]32C)[C@@]1(C)CCC(=O)OC | 15.6 | –
C/C=C/C(=O)O[C@H]1CC[C@]2(C)[C@H]3CC=C4[C@@H]5[C@@H](C)[C@H](C)CC[C@]5(C(=O)O)CC[C@@]4(C)[C@]3(C)CC[C@H]2C1(C)C | 11.9 | –
